Reference: ChEMBL document CHEMBL1147152, “Radiolabeled phenethylguanidines: novel imaging agents for cardiac sympathetic neurons and adrenergic tumors” (J Med Chem, 2007)

Columns and labels:
Adrenal medulla = test: Biodistribution in adrenal medulla of Sprague-Dawley rat at 50 to 350 uCi, iv; type: ADME, organism-based; conditions: in vivo
Heart = test: Neuronal drug uptake rate in isolated Sprague-Dawley rat heart; type: ADME, tissue-based
Method in brief: (§1)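 Isolated working rat heart perfused with Krebs-Henseleit bicarbonate buffer plus 5 mM glucose, gassed 95% O₂/5% CO₂, with 54 μM corticosterone to block uptake-2. After 30 min stabilization, 10 min constant infusion of ¹¹C tracer (2.0-12.0 μCi/mL perfusate), then 120 min washout. Whole-heart activity read by coincidence CsF detectors and converted to apparent distribution volume. K_up (mL/min/g wet) taken as the linear slope of the 1-4 min infusion data. Clearance half-time (hr) from multi-exponential fit of the washout phase.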

[1] = Drug clearance rate in isolated Sprague-Dawley rat heart; type: ADME, tissue-based; method in brief: as §1
Blood = test: Biodistribution in blood of Sprague-Dawley rat at 50 to 350 uCi, iv; type: ADME, organism-based; conditions: in vivo
Spleen = test: Biodistribution in spleen of Sprague-Dawley rat at 50 to 350 uCi, iv; type: ADME, organism-based; conditions: in vivo
Liver = test: Biodistribution in liver of Sprague-Dawley rat at 50 to 350 uCi, iv; type: ADME, organism-based; conditions: in vivo
[2] = Biodistribution in left ventricle of Sprague-Dawley rat at 50 to 350 uCi, iv; type: ADME, organism-based, Heart left ventricle; conditions: in vivo
Muscle tissue = test: Biodistribution in muscle of Sprague-Dawley rat at 50 to 350 uCi, iv; type: ADME, organism-based; conditions: in vivo
Lung = test: Biodistribution in lung of Sprague-Dawley rat at 50 to 350 uCi, iv; type: ADME, organism-based; conditions: in vivo
[3] = Ratio of drug level in heart to blood in macaque rhesus monkey at 5.4 mCi, iv; type: ADME, organism-based, Macaca mulatta
Method in brief: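 Rhesus monkey PET: 5.4 mCi of the [¹¹C] tracer, given as an intravenous bolus via catheter to a 5.3 kg animal. Images were reconstructed by OSEM/3D-MAP, and tissue ratios were taken from the dynamic myocardial kinetics.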

PC-12 [4] = test: Drug uptake in tumor of rat PC12 cells xenografted BALB/c nu/nu mouse at 0.34 mCi within 10 mins; conditions: in vivo
PC-12 [5] = test: Drug uptake in heart of rat PC12 cells xenografted BALB/c nu/nu mouse at 0.34 mCi at 60 mins; conditions: in vivo, 1 h
Rhesus monkey [6] = test: Ratio of drug level in heart to liver in macaque rhesus monkey at 4.9 mCi, iv; type: ADME, organism-based, Macaca mulatta; conditions: in vivo
Rhesus monkey [7] = test: Ratio of drug level in heart to liver in macaque rhesus monkey at 4.8 mCi, iv; type: ADME, organism-based, Macaca mulatta; conditions: in vivo
[8] = Ratio of drug level in heart to blood in macaque rhesus monkey at 4.8 mCi, iv; type: ADME, organism-based, Macaca mulatta

SMILES: N=[11C](N)NCCc1ccc(F)c(O)c1
- Drug uptake (Adrenal medulla): 0.56 % ID/g
- Kup (Heart): 0.72 mL/min/g
- half-life [1]: > 73 h
- Drug uptake (Blood): 0.08 % ID/g
- Drug uptake (Spleen): 0.52 % ID/g
- Drug uptake (Liver): 1.22 % ID/g
- Drug uptake [2]: 1.77 % ID/g
- Drug uptake (Muscle tissue): 0.07 % ID/g
- Drug uptake (Lung): 0.56 % ID/g

SMILES: N=[11C](N)NCCc1cccc(I)c1
- Kup (Heart): 1.1 mL/min/g
- half-life [1]: 2.4 h

SMILES: N=[11C](N)NCCc1cc(O)ccc1F
- Drug uptake (Adrenal medulla): 0.46 % ID/g
- Kup (Heart): 0.49 mL/min/g
- half-life [1]: > 20 h
- Drug uptake (Blood): 0.07 % ID/g
- Drug uptake (Spleen): 0.43 % ID/g
- Drug uptake (Liver): 0.92 % ID/g
- Drug uptake [2]: 1.01 % ID/g
- Drug uptake (Muscle tissue): 0.06 % ID/g
- Drug uptake (Lung): 0.34 % ID/g

SMILES: N=[11C](N)NCCc1ccccc1F
- Kup (Heart): 1.76 mL/min/g
- half-life [1]: 2.3 h

SMILES: C[C@H](N[11CH3])[C@H](O)c1cccc(O)c1
- Kp [3]: 4.5
- Drug uptake (Blood): 0.08 % ID/g
- Drug uptake (Muscle tissue): 0.17 % ID/g
- Drug uptake (Lung): 0.4 % ID/g

SMILES: N=[11C](N)NCCc1ccc(O)cc1
- Drug uptake (Adrenal medulla): 1.17 % ID/g
- Drug uptake (PC-12 [4]): 29 % ID/g
- Kup (Heart): 1.64 mL/min/g
- half-life [1]: > 45 h
- Drug uptake (Blood): 0.16 % ID/g
- Drug uptake (Spleen): 0.97 % ID/g
- Drug uptake (PC-12 [5]): 17 % ID/g
- Drug uptake (Liver): 0.84 % ID/g
- Drug uptake [2]: 3.3 % ID/g
- Drug uptake (Muscle tissue): 0.14 % ID/g
- Drug uptake (Lung): 0.68 % ID/g

SMILES: N=[11C](N)NCCc1cccc(F)c1
- Kup (Heart): 0.24 mL/min/g
- half-life [1]: 1.9 h

SMILES: N=[11C](N)NCCc1ccc(F)cc1
- Kup (Heart): 0.63 mL/min/g
- half-life [1]: 4.4 h

SMILES: N=[11C](N)NC[C@H](O)c1ccccc1
- Drug uptake (Adrenal medulla): 0.53 % ID/g
- Kup (Heart): 0.42 mL/min/g
- half-life [1]: 22 h
- Drug uptake (Blood): 0.09 % ID/g
- Drug uptake (Spleen): 0.88 % ID/g
- Drug uptake (Liver): 3.91 % ID/g
- Drug uptake [2]: 1.91 % ID/g
- Drug uptake (Muscle tissue): 0.1 % ID/g
- Drug uptake (Lung): 0.86 % ID/g

SMILES: N=[11C](N)NCC(O)c1cccc(O)c1 (centres undefined)
- Drug uptake (Adrenal medulla): 0.36 % ID/g
- Kup (Heart): 0.3 mL/min/g
- Ratio (Rhesus monkey [6]): 0.6
- half-life [1]: > 152 h
- Drug uptake (Blood): 0.14 % ID/g
- Drug uptake (Spleen): 0.63 % ID/g
- Drug uptake (Liver): 2.71 % ID/g
- Drug uptake [2]: 1.17 % ID/g
- Drug uptake (Muscle tissue): 0.07 % ID/g
- Drug uptake (Lung): 0.75 % ID/g

SMILES: N=[11C](N)NCCc1cccc(O)c1
- Drug uptake (Adrenal medulla): 0.88 % ID/g
- Kup (Heart): 1.96 mL/min/g
- Ratio (Rhesus monkey [7]): 4.4
- half-life [1]: > 102 h
- Drug uptake (Blood): 0.07 % ID/g
- Kp [8]: 4.7
- Drug uptake (Spleen): 0.63 % ID/g
- Drug uptake (Liver): 0.89 % ID/g
- Drug uptake [2]: 2.28 % ID/g
- Drug uptake (Muscle tissue): 0.07 % ID/g
- Drug uptake (Lung): 0.74 % ID/g

SMILES: N=[11C](N)NCCc1ccc(I)cc1
- Kup (Heart): 0.56 mL/min/g
- half-life [1]: 1.9 h

SMILES: COc1ccc(CCN[11C](=N)N)cc1
- Kup (Heart): 0.73 mL/min/g
- half-life [1]: 2.3 h

SMILES: [11CH3]NC[C@H](O)c1ccc(O)c(O)c1 [[11C]EPINEPHRINE]
- Drug uptake (Adrenal medulla): 0.61 % ID/g
- Drug uptake (Blood): 0.13 % ID/g
- Drug uptake (Spleen): 0.64 % ID/g
- Drug uptake (Liver): 1.95 % ID/g
- Drug uptake [2]: 2.14 % ID/g
- Drug uptake (Muscle tissue): 0.22 % ID/g
- Drug uptake (Lung): 0.39 % ID/g

SMILES: N=[11C](N)NCCc1ccccc1 [[11C]PHENETHYLGUANIDINE]
- Kup (Heart): 1.56 mL/min/g
- half-life [1]: 3.3 h
